Compound activity: PubChem, several laboratories
The list is not random: actives were taken first. Their share in the collection is about 5.7%.
SKKanGAS inh = inhibitors of SKKanGAS S. pyogenes growth in kanamycin (SK-promoter or general growth effect). BacTiter-Glo, 6 h. inhibition, % at 7.5 µM. 1.3% of 300,000 active;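 active = mean replicate score, as percent of positive control median, at least 50; inconclusive = mean below 50 but one replicate at or above 50; inactive = mean and every replicate below 50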;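 note: strain carries kanamycin resistance gene driven by streptokinase promoter and grows in 40 µg/ml kanamycin; loss of luminescence reflects streptokinase promoter inhibition or plain growth inhibition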
CSC inhib = blocks cancer stem cells. cancer stem cell-like cells viability, luminescence. inhibition, % at 7.5 µM. 1.1% of 300,000 active; in the data active = inhibition above about 75%; inconclusive = no clear call, values can overlap the other calls; tested in HMLE shEcad cells
Beta apoptosis = beta cell apoptosis inhibition; protection from apoptosis, % (concentration not given with the values); INS-1E cytokine-induced death, ATP luminescence, 48 h; percent of positive-control rescue, neutral wells zero; 0.8% of 300,000 active;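 active = Every replicate reaches about 75%, or at least half do and their mean reaches it too, limit read from the data; inconclusive = At least half of replicates reach the limit but their mean does not; inactive = Under half of replicates reach the limit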;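 note: higher means more ATP so stronger rescue from cytokine killing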
Mdm2 MdmX PPI = inhibitors of human Mdm2/MdmX interaction; O15151+Q00987; SaOS-2 split-luciferase Mdm2/MdmX complementation, luminescence; inhibition, % at 8 µM; 3% of 330,000 active;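 active = inhibition of at least 50% at 8 µM in the primary screen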
T cruzi repl = blocks replication of Trypanosoma cruzi. T. cruzi beta-gal in NIH3T3, luminescence, 90 h. inhibition, % (no concentration beside the values). 1.4% of 300,000 active. AID 1885;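 active = mean inhibition across valid replicates above about 55%, limit read from the data; inconclusive = mean below that limit but half or more replicates reach it; inactive = mean below it, under half of replicates reach it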;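 note: signal also drops with host cell toxicity which is not excluded here; higher percent means less beta-gal luminescence so fewer parasites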
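Incubation – ≥90 h infection period, 3 h prior cell attachment · System – NIH/3T3 fibroblasts plus reporter T. cruzi · Doses – compound pinned at 50 nL/well, DMSO · Read-out basis – percent inhibition of parasite-derived β-gal signal · Signal – luminescent β-galactosidase signal after 60 min lysis · Also added – 5000 T. cruzi trypomastigotes/well · Medium – Low-serum DMEM with 2% FBS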
Calb FLC = affects C. albicans growth with fluconazole; C. albicans CaCi-2 (fluconazole-resistant clinical isolate) + fluconazole, Alamar Blue growth, 48 h; AID 1979; 0.57% of 300,000 active; growth inhibition, % (concentration not given with the values);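 active = growth inhibition above about 58% in most replicates, limit read from the data, passing the limit was not always enough; inconclusive = exactly half the replicates above a set limit; inactive = most replicates below a set limit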;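 note: all wells also contain fluconazole at 8 µg/ml as a sub-toxic cotreatment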
Mdm2-MdmX conf = human Mdm2/MdmX binding inhibition, confirmed. inhibition, % at 8 µM. 55% of 10,000 active. shares compounds with Mdm2 MdmX PPI. luminescent assay; in the data active = inhibition above about 40%
Full FLuc ctr = inhibits full-length luciferase, flagging false Mdm2/MdmX hits | shares compounds with Mdm2 MdmX PPI | SaOS-2 full-length luciferase counterscreen, luminescence | inhibition, % at 8 µM | 77% of 6,200 active | AID 504607;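 active = mean inhibition at 8 µM reaching about 37%, which flags the compound as non-specific, limit read from the data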;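 note: p53-null SaOS-2 cells with luciferase driven by a doxycycline-inducible promoter; compound on cells about two nights before reading with doxycycline added after day one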
Numbers stand for hits; n = inactive; u = inconclusive; x = no result shown.

SMILES	SKKanGAS inh	CSC inhib	Beta apoptosis	Mdm2 MdmX PPI	T cruzi repl	Calb FLC	Mdm2-MdmX conf	Full FLuc ctr
CCN(CC)C(=O)C1c2ccccc2Oc2ccccc21	n	n	n	n	n	n	x	x
COc1cc(CNC(C)(C)CO)cc(Br)c1OCc1ccc(Cl)cc1Cl	n	u	n	55.1	n	n	40.2	101.8
CC(C)(C)c1nn(-c2ccccc2)c2[nH]c(=O)c(CNCc3ccc4c(c3)OCO4)cc12	n	x	x	92	n	n	80	64
COc1cc(CNC(C)c2ccccc2)cc(Cl)c1OCC(=O)Nc1ccccc1 (stereo not drawn)	n	n	n	67.7	n	n	56.3	51.5
COc1cccc(/C=C/C(=C2/C(=O)N(c3ccccc3)N=C2C)c2ccc(Br)cc2)c1OC	u	75.5	x	58.7	n	u	n	x
Cc1cc(OC(C)C(=O)NCc2ccncc2)c2c(C)c(C)c(=O)oc2c1 (stereo not drawn)	n	n	n	n	n	x	x	x
O=S1(=O)C=C(Sc2nc3cc(Cl)ccc3o2)c2ccccc21	u	n	n	97	65	n	96	51
O=C(CC12CC3CC(CC(C3)C1)C2)Nc1c(F)cccc1F	n	x	x	n	n	n	x	x
Cc1nc(Nc2nc(-c3ccccc3)cc(=O)[nH]2)nc2ccccc12	82	x	n	68	n	n	45	70
COc1ccc2c(c1OC)C(=O)N1C2SC(C)(C)[C@H]1C(=O)NCC(C)C (stereo partly drawn)	n	n	n	n	n	n	x	x
C[C@@H](c1ccccc1)N1Cc2ccccc2Oc2cc(Br)ccc2S1(=O)=O	x	x	x	n	x	x	x	x
CN(CC(=O)Nc1ccc(Cl)cc1)C(=O)CCc1c[nH]c2ccccc12	n	n	n	n	n	n	x	x
O=c1cc(Nc2ccc3c(c2)OCCO3)[nH]c(=O)n1-c1ccc(Br)cc1	n	x	x	55.1	n	n	n	x
O=S(=O)(c1cccc(C(F)(F)F)c1)N1CCCC1c1cccnc1 (stereo not drawn)	n	n	n	n	x	n	x	x
CCC(=O)N1c2ccccc2C(N(C(C)=O)c2ccccc2)CC1C (stereo not drawn)	n	n	x	54	n	n	n	x
CSc1cccc(NC(=O)NCc2cccc(CNC(=O)Nc3cccc(SC)c3)c2)c1	n	x	x	55.5	n	n	45.9	66.8
Cc1ccc(Nc2c(-c3ccccn3)nc3cccc(C)n23)cc1	101.6	u	116.9	86.7	58.8	u	90.6	n
CCOc1cccc2sc(N(CCCN(C)C)C(=O)c3ccc(S(=O)(=O)N(CC)Cc4ccccc4)cc3)nc12	n	n	n	84	n	n	53	68
N#C/C(=C/c1ccc(Br)o1)C(N)=S	n	n	n	76	n	n	43	64
COc1cccc(C(=O)NNC(=O)c2ccccc2)c1	n	n	n	n	n	n	x	x
COc1ccccc1C(=O)Nc1ccc(C(=O)N2CCCCC2)cc1	n	n	n	n	n	n	x	x
CCCCc1cc(=O)oc2cc(C)cc(OC(C)C(=O)NCc3ccncc3)c12 (stereo not drawn)	n	n	n	n	n	n	x	x
CCN(CC)CCC(=O)N1c2ccccc2Sc2ccc(Cl)cc21	n	n	n	56	n	n	n	65
NC(=O)C1CCN(C(=O)CN2C(=O)c3ccccc3S2(=O)=O)CC1	n	n	n	n	n	n	x	x
Cc1cccc(N/C(N)=N/c2nc(CSc3ccc(Cl)cc3)cc(=O)[nH]2)c1	n	n	n	68	n	n	n	x
Cc1nn2c(CN(C(=O)COc3ccccc3)c3ccccc3)nnc2c2ccccc12	n	n	n	n	n	n	x	x
NNC(=O)C1SCCN1S(=O)(=O)c1ccc(Cl)cc1 (stereo not drawn)	n	n	n	n	n	n	x	x
COCCn1c(SCC(=O)Nc2cc(C(C)(C)C)nn2-c2ccccc2)nc2ccccc2c1=O	n	n	n	n	n	n	x	x
CCc1ccc2oc(C(=O)N3CCN(c4ccc(OC)cc4)CC3)cc(=O)c2c1	n	n	n	n	n	n	x	x
COc1ccc(-c2nc(CN3CCN(Cc4cccc(F)c4)CC3)c(C)o2)cc1	n	n	n	n	n	n	x	x
